ChEMBL document CHEMBL4177662, “Phosphamide-containing diphenylpyrimidine analogues (PA-DPPYs) as potent focal adhesion kinase (FAK) inhibitors with enhanced activity against pancreatic cancer cell lines” (Bioorg Med Chem, 2017)

Experiments:
[1] = Antiproliferative activity against human HPDE6c7 cells after 72 hrs by MTT assay; assay type: cell-based; conditions: HPDE6c7, 72 h
Method in brief: (§1)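 Cells grown in DMEM with 10% FBS and 1% penicillin-streptomycin at 37 °C, 5% CO2. Seeded at 4,000 to 5,000 cells/well, cultured one day, then exposed to compounds for 72 h at 1.25 to 40 μmol/L, five replicates per concentration. MTT absorbance read at 570 nm. IC50 from five-point dose-response curves; mean of at least three separate experiments.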

ASPC1 = assay: Antiproliferative activity against human Aspc-1 cells after 72 hrs by MTT assay; assay type: functional, cell-based; conditions: ASPC1, 72 h; method in brief: as §1
PANC-1 = assay: Antiproliferative activity against human PANC1 cells after 72 hrs by MTT assay; assay type: functional, cell-based; conditions: PANC-1, 72 h; method in brief: as §1
Focal adhesion kinase 1 = Focal adhesion kinase 1 (Homo sapiens, UniProt Q05397); assay: Inhibition of recombinant human N-terminal His-tagged FAK cytoplasmic domain (393 to 698 residues) expressed in baculovirus infected sf9 cells assessed as reduction in autophosphorylation after 60 mins by ADP-Glo kinase assay
Chain of Focal adhesion kinase 1 (Q05397 whole entry, the tested form may be a part): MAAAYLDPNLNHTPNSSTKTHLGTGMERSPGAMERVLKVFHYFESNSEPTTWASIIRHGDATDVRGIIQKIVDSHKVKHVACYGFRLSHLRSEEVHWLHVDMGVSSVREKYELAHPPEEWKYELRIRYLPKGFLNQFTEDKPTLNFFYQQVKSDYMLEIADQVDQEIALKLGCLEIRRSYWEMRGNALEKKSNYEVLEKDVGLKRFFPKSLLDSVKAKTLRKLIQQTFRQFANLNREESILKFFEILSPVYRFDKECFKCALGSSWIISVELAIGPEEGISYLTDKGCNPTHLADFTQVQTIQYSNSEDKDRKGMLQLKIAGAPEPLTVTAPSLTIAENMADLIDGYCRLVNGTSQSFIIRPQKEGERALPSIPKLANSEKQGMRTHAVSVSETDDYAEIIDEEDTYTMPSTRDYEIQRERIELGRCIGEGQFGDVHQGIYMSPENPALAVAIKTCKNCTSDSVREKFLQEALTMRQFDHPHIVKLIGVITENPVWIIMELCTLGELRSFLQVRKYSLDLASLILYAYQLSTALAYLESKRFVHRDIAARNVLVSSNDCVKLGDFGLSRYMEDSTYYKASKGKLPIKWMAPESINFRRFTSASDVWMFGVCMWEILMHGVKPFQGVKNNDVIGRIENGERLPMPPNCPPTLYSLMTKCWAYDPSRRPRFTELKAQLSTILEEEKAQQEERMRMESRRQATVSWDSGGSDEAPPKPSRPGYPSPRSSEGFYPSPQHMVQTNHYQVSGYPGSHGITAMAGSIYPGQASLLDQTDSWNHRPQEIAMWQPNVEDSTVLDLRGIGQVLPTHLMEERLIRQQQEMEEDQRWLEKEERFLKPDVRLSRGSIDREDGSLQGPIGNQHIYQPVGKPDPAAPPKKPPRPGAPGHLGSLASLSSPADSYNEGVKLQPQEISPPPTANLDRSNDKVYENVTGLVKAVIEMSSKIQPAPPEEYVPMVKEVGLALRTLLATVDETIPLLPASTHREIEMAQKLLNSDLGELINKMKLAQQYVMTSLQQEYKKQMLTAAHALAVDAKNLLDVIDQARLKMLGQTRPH
Method in brief: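 ADP-Glo luminescence assay. The kinase reaction ran in 1× kinase buffer with compound at 1 to 200 nM, for 60 min at room temperature. ADP-Glo reagent was then added to stop the reaction and deplete leftover ATP (40 min, room temperature). Detection reagent converted ADP to ATP for luciferase read-out (30 min). IC50 from curve fitting, mean ± SE of three independent experiments.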

BXPC-3 = assay: Antiproliferative activity against human BxPC3 cells after 72 hrs by MTT assay; assay type: functional, cell-based; conditions: BXPC-3, 72 h; method in brief: as §1

Row | SMILES | IC50 (ASPC1) [µM] | IC50 (PANC-1) [µM] | IC50 (Focal adhesion kinase 1) [µM] | IC50 (BXPC-3) [µM] | IC50 [1] [µM]
1 | CCOP(=O)(Cc1ccc(Nc2ncc(Cl)c(Nc3ccccc3C(=O)NC)n2)cc1)OCC | 3.31 | 14.8 | 0.00425 | 0.02 | 5.44
2 | CNC(=O)c1ccccc1Nc1nc(Nc2ccc(N3CCOCC3)cc2OC)ncc1Cl |  | > 20 |  |  | 11.4
3 | CCOP(=O)(CCCOc1ccc(Nc2ncc([N+](=O)[O-])c(Nc3ccccc3C(=O)NC)n2)cc1)OCC | 18.3 | 25.4 | 0.00618 | 2.04 | 1.96
4 | CCOP(=O)(Cc1ccc(Nc2ncc([N+](=O)[O-])c(Nc3ccccc3C(=O)NC)n2)cc1)N1CCOCC1 (configuration not stated) | 6.42 | > 40 | 0.00569 | 1.02 | 8.11

Now from value to compound, other results behind:

Row | IC50 (ASPC1) [µM] | IC50 (PANC-1) [µM] | IC50 (Focal adhesion kinase 1) [µM] | IC50 (BXPC-3) [µM] | SMILES | IC50 [1] [µM]
5 | 4.93 | 10.9 | 0.0107 | 1.04 | CCOP(=O)(CCCOc1ccc(Nc2ncc(Cl)c(Nc3ccccc3C(=O)NC)n2)cc1)OCC | 4.43
6 | 15.2 | 19.2 | 0.00501 | 0.82 | CCOP(=O)(Cc1ccc(Nc2ncc([N+](=O)[O-])c(Nc3ccccc3C(=O)NC)n2)cc1)OCC | 4.6
